From ChEMBL document CHEMBL4480394, “Benzimidazolone-based selective σ2 receptor ligands: Synthesis and pharmacological evaluation” (Eur J Med Chem, 2019)

Key:
[1] = target: Sigma non-opioid intracellular receptor 1 (Rattus norvegicus, UniProt Q9R0C9); assay: Displacement of [3H](+)-pentazocine from sigma1 receptor in rat brain membranes after 120 mins by radioligand binding assay; assay type: cell membranes
[2] = target: T1, Sigma intracellular receptor 2 (Rattus norvegicus, UniProt Q5U3Y7); assay: Displacement of [3H]-DTG from sigma2 receptor in rat brain membranes after 120 mins in presence of (+)-pentazocine by radioligand binding assay; assay type: cell membranes
T1 sequence (Q5U3Y7 whole entry): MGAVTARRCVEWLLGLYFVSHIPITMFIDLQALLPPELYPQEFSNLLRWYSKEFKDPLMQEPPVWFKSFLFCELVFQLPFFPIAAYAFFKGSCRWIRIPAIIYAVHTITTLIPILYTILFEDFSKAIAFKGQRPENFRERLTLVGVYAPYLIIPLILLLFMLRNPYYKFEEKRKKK

Rattus norvegicus [3] = organism: Rattus norvegicus; assay: Selectivity ratio of Ki for sigma1 receptor in rat brain membranes to Ki for sigma2 receptor in rat brain membranes; assay type: cell membranes
[4] = target: 5-hydroxytryptamine receptor 2A (Rattus norvegicus, UniProt P14842); assay: Displacement of [3H]ketanserin from 5-HT2 receptor in rat brain membranes after 120 mins by radioligand binding assay; assay type: cell membranes
Sequence of 5-hydroxytryptamine receptor 2A (P14842 whole entry): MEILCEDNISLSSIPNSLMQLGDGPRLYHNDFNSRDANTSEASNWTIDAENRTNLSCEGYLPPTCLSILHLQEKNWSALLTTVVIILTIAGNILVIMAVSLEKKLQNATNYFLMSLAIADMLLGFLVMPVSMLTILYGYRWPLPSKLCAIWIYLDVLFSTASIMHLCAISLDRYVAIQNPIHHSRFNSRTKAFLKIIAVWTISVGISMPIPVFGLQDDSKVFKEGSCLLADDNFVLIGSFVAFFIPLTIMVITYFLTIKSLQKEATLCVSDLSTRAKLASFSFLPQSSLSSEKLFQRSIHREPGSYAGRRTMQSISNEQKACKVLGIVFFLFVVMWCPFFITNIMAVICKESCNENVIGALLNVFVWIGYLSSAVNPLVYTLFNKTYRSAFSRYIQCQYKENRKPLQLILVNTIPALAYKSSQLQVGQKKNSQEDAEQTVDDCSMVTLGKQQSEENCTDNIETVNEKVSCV
Procedure, shortened: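 5-HT2 site in rat brain (minus cerebellum) membranes labeled with 2 nM [3H]ketanserin; 1 µM mianserin nonspecific. Glass-fiber filtration, Ki by Cheng-Prusoff; triplicate, mean ± SEM.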

[5] = target: Sodium-dependent dopamine transporter (Rattus norvegicus, UniProt P23977); assay: Displacement of [3H]WIN 35428 from dopamine transporter in rat striatal membranes after 120 mins by radioligand binding assay; assay type: cell membranes, Striatum, Membrane
Sequence of Sodium-dependent dopamine transporter (P23977 whole entry): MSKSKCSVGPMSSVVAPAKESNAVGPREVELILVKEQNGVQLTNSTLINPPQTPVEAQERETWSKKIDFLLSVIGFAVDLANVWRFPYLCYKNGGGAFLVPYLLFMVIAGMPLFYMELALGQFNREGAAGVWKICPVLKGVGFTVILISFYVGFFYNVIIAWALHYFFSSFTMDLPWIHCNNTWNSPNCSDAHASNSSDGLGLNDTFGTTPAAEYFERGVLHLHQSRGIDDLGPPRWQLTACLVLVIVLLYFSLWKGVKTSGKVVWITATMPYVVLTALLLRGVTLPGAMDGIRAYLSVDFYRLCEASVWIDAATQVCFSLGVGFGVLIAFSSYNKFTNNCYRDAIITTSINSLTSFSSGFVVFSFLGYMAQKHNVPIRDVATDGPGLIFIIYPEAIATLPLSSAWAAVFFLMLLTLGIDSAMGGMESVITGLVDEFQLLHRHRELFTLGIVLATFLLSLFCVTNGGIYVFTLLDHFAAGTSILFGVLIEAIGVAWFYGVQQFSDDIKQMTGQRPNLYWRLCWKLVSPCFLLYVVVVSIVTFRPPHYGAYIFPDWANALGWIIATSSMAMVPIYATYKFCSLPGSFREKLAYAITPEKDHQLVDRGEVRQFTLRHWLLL

[6] = target: Sodium-dependent serotonin transporter (Rattus norvegicus, UniProt P31652); assay: Displacement of [3H]paroxetine from serotonin transporter in rat brainstem membranes after 120 mins by radioligand binding assay; assay type: cell membranes
Sequence of Sodium-dependent serotonin transporter (P31652 whole entry): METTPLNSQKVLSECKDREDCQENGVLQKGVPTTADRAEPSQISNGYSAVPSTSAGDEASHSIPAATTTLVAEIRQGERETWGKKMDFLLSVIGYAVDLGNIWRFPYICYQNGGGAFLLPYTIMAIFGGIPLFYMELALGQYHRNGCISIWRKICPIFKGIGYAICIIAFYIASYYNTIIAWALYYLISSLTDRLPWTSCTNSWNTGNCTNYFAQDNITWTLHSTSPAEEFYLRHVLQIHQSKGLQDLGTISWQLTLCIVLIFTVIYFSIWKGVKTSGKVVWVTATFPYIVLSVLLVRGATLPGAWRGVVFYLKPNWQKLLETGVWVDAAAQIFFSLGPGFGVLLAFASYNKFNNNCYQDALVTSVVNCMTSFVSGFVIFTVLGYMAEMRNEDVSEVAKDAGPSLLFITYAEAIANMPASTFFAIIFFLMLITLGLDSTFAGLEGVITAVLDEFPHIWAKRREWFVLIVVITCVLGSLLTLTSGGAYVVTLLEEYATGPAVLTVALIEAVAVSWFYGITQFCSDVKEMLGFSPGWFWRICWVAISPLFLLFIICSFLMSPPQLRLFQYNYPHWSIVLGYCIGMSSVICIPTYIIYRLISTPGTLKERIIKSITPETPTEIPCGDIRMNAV
Procedure, shortened: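 Rat brainstem membranes, 0.2 nM [3H]paroxetine; nonspecific with 1.5 µM imipramine. Ice-cold buffer stop, glass-fiber filtration, Cheng-Prusoff Ki; triplicate, mean ± SEM.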

[7] = Displacement of [3H]nisoxetine from norepinephrine transporter in rat cerebral cortex membranes after 120 mins by radioligand binding assay; assay type: cell membranes, Membrane
D(2) dopamine receptor = D(2) dopamine receptor (Rattus norvegicus, UniProt P61169); assay: Displacement of [3H](-)-sulpiride from dopamine D2 receptor in rat brain membranes after 120 mins by radioligand binding assay; assay type: cell membranes
Sequence of D(2) dopamine receptor (P61169 whole entry): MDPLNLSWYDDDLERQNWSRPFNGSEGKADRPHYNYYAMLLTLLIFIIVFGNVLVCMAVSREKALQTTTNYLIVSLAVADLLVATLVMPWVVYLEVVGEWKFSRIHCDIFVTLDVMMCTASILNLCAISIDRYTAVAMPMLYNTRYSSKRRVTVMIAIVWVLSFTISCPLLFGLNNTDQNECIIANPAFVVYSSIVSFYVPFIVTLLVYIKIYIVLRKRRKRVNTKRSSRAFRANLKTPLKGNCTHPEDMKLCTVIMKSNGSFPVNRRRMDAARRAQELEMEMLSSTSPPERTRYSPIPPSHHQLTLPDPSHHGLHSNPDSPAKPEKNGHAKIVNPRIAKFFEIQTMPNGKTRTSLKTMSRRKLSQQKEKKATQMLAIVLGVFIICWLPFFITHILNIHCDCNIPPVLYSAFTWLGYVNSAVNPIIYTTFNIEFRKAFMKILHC

Glutamate NMDA receptor = assay: Displacement of [3H]TCP from NMDA receptor in rat brain membranes after 120 mins by radioligand binding assay; assay type: cell membranes
Procedure, shortened: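 PCP site of NMDA receptor in rat brain minus cerebellum membranes, 5 nM [3H]TCP; nonspecific with 10 µM cyclazocine.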

Opioid receptor = Opioid receptor (Rattus norvegicus, UniProt P33533+P34975+P33535); assay: Displacement of [3H]bremazocine from opioid receptor in rat brain membranes after 120 mins by radioligand binding assay; assay type: cell membranes
Rattus norvegicus [8] = organism: Rattus norvegicus; assay: Selectivity ratio of Ki for 5-HT2 receptor in rat brain membranes to Ki for sigma2 receptor in rat brain membranes; assay type: cell membranes
Mus musculus = assay: Anticonvulsant activity in ip dosed Swiss Webster mouse assessed as reduction in cocaine-induced convulsion pretreated for 15 mins followed by cocaine-challenge and measured for 30 mins; assay type: functional, organism-based

Sequence of Sigma non-opioid intracellular receptor 1 (Q9R0C9 whole entry): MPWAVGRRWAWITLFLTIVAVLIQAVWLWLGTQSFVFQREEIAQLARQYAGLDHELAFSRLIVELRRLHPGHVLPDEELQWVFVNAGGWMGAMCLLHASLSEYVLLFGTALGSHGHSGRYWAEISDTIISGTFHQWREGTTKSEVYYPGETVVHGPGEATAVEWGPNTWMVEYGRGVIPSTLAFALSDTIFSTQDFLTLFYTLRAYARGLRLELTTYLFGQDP

Row | Compound | Ki [1] [nM] | Ki [2] [nM] | Ratio Ki (Rattus norvegicus [3]) | Ki [4] [nM] | Ki [5] [nM] | Ki [6] [nM] | Ki [7] [nM] | Ki (D(2) dopamine receptor) [nM] | Ki (Glutamate NMDA receptor) [nM] | Ki (Opioid receptor) [nM] | Ratio Ki (Rattus norvegicus [8]) | Activity (Mus musculus)
1 | CCCn1c(=O)n(CCCCN2CCN(c3ccc(F)cc3)CC2)c2ccc(C(C)=O)cc21 | 273 | 1.81 | 151 |  |  |  |  |  |  |  |  | 
2 | Cn1c(=O)n(CCCCN2CCN(c3ccc(F)cc3)CC2)c2ccccc21 |  | 2.05 |  |  |  |  |  |  |  |  |  | 
3 | CCCCCCCCCCn1c(=O)n(CCCCN2CCN(c3ccc(F)cc3)CC2)c2ccccc21 | 724 | 4.55 | 159 |  |  |  |  |  |  |  |  | 
4 | CCCCCn1c(=O)n(CCCCN2CCN(c3ccc(F)cc3)CC2)c2ccc(C(C)=O)cc21 | 299 | 2.15 | 139 |  |  |  |  |  |  |  |  | 
5 | CC(=O)c1ccc2c(c1)[nH]c(=O)n2CCCCN1CCN(c2ccc(F)cc2)CC1 | 166 | 28.5 | 5.8 |  |  |  |  |  |  |  |  | 
6 | CCCCCn1c(=O)n(CCCCN2CCN(c3ccc(F)cc3)CC2)c2ccccc21 | 2270 | 4.27 | 532 | 250 | > 1000 | 446 | > 10000 | > 1000 | > 10000 | > 10000 |  | 
7 | CC(=O)c1ccc2c(c1)n(C)c(=O)n2CCCCN1CCN(c2ccc(F)cc2)CC1 | 72.3 | 7.6 | 9.5 |  |  |  |  |  |  |  |  | 
8 | CCCCCCCCCCn1c(=O)n(CCCCN2CCN(c3ccc(F)cc3)CC2)c2ccc(C(C)=O)cc21 | 988 | 32.5 | 30.4 |  |  |  |  |  |  |  |  | 
9 | CCCn1c(=O)n(CCCCN2CCN(c3ccc(F)cc3)CC2)c2ccccc21 | 752 | 0.66 | 1140 | 54.7 | > 1000 | > 1000 | > 10000 | > 10000 | > 10000 | > 10000 | 83 | Dose-dependent effect
10 | O=c1[nH]c2ccccc2n1CCCCN1CCN(c2ccc(F)cc2)CC1 | 144 | 18.4 |  |  |  |  |  |  |  |  |  | 
